In the library only some 1.3% were active in any assay of this set; here they are far more common.
proCasp3 act = procaspase-3 (human) activation | recombinant procaspase-3 D3A, Ac-DEVD-pNA absorbance 405 nm | activation, % at 8.5 µM | 0.11% of 330,000 active | AID 463141;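 active = activation above the mean of all tested compounds plus 3 SD, cut at about 21% in these data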;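 note: 0% = DMSO alone and 100% = DMSO wells spiked with extra 5 µM PC-3 D3A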
Target sequence (P42574 whole entry D9A/D28A/D175A): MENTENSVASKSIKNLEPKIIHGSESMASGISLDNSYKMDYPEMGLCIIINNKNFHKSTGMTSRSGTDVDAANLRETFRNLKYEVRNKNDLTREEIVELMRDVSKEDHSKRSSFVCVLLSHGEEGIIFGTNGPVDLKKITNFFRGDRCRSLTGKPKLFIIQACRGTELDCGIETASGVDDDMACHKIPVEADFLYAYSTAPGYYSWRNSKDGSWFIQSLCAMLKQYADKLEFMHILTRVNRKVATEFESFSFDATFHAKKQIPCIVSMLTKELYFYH
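Evaluation: percent activation relative to control range; Material: Procaspase-3 D3A mutant, all three cleavage aspartates alanine; Compound: single dose, 8.5 µM nominal compound, 0.8% DMSO; Replication: one well per compound; Signal: absorbance at 405 nm, 0 and 120 min; Schedule: 1 h preincubation plus 2 h reaction at 25 °C.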
CHT PAM = allosteric activators of human choline transporter CHT; Q9GZV3; 0.49% of 310,000 active; B-score at 10 µM; CHT-expressing cells, membrane potential dye, choline EC20; stronger effect = higher value; LV-AA mutant CHT in HEK293 cells; AID 488977;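 active = initial fluorescence not abnormally high and integrated response B-score, plate-corrected, over 3 SD above library mean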
CHT inh = human CHT choline transport inhibition; AID 488975; Q9GZV3; 0.86% of 310,000 active; B-score at 10 µM; CHT-expressing cells, membrane potential dye, choline response; stronger effect = lower value;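 active = B-score over 3 SD under the library average, and starting fluorescence ratio not unusually high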;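 note: choline stimulus applied at its EC90 after an EC20 pre-addition; B-score computed on integrated fluorescence ratio after choline addition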
proCasp7 act = counter-screen for procaspase-3 activators: activators of human procaspase-7; P55210; AID 463210; 0.093% of 330,000 active; activation, % at 8.5 µM; recombinant procaspase-7, Ac-DEVD-pNA absorbance 405 nm; D23A/D198A/D206A triple mutant, cannot self-cleave; scale: DMSO 0, 5 µM enzyme 100;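 active = percent activation above the screen-wide mean plus 3 SD, cut at about 25% in these data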
Target sequence (P55210 whole entry D23A/D198A/D206A): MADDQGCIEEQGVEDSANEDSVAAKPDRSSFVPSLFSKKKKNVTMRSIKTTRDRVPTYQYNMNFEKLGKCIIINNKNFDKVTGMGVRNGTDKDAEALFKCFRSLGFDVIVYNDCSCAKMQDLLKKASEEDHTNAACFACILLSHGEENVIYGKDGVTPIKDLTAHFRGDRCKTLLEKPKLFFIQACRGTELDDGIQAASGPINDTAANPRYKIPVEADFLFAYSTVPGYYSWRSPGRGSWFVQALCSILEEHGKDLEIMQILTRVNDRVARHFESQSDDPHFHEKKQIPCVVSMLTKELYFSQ
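Material: Procaspase-7 triple mutant (PC-7 D3A) | Quantity: 2 µM procaspase-7 mutant as dispensed | Reagent: DEVD-pNA substrate | Times: 1 h preincubation, 2 h reaction | Technique: 405 nm absorbance of p-nitroaniline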
CHT inh conf = confirmation of human choline transporter CHT inhibitors | 70% of 2,400 active | CHT activity remaining % of control (stronger effect = lower value), % at 10 µM | shares compounds with CHT inh | CHT-expressing cells, choline membrane potential dye; LV-to-AA substituted CHT, HEK293 cells;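 active = choline transporter activity left, mean of duplicates at 10 µM, below buffer-only control mean minus 3 SD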;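 note: depolarization triggered by choline at its EC90 following an EC20 pre-addition; 0% = hemicholinium-3 full block and 100% = buffer-only control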
HEK293 CHT ctr = CHT inhibitor counter-screen hit in parental HEK293 cells | AID 493222 | membrane potential ratio readout (active if shifted either direction beyond buffer ±3SD; no single direction) at 10 µM | membrane potential dye, choline response; active = decrease or increase beyond buffer ±3SD | 4% of 2,400 active | shares compounds with CHT inh;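 note: parental cells lack the transporter so any hit is non-specific; ratio is peak minus trough fluorescence over baseline after EC90 choline challenge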
The depositor's hits bear a star; i = inactive; · = no result shown.

SMILES | proCasp3 act | CHT PAM | CHT inh | proCasp7 act | CHT inh conf | HEK293 CHT ctr
Fc1ccc(OCCOCCOc2cccc3[nH]ccc23)cc1 | 6.7 | i | -5.3* | 7.4 | i | i
COc1ccccc1-n1c(C)cc(/C=C2/C(=N)N3C(=NC2=O)SN=C3S(C)(=O)=O)c1C | -10.6 | i | i | -8.2 | · | ·
Cc1ccc(N2CCN(C(=O)C3CCCN(c4ncnc5c4nc4n5CCCCC4)C3)CC2)c(C)c1 (stereo unspecified) | 5.1 | i | -5.94* | -10.5 | 45.1%* | i
Cc1ccc(C(=O)C[n+]2cccc3ccccc32)cc1 | -1.0 | i | -6.54* | -2.8 | 28.7%* | i
N#C/C(=N\Nc1ccc(Cl)cc1)C(N)=S | -25.4 | i | -8.12* | -40.1 | 38.7%* | i
CNc1cc(Cl)nc(SC)n1 | -5.3 | i | -11.7* | 7.8 | -0.4%* | i
O=C(Cc1c(F)cccc1Cl)NNC(=O)c1ccccc1Cl | 6.9 | · | · | -3.2 | · | ·
CC1(C)CC(=O)c2c(O)cc(OCC(=O)N3CCN(c4ccc(F)cc4)CC3)cc2O1 | 10.8 | i | i | -7.5 | · | ·
CN(C(=O)c1cc(S(=O)(=O)N2CCCCC2)c[nH]1)C1CCCCC1 | 11.7 | i | -5.06* | 1.2 | i | i
CCC(=O)N1c2ccc(S(=O)(=O)CCC(=O)N3CCN(c4ccccc4F)CC3)cc2CC1C (stereo unspecified) | 7.8 | i | i | 1.5 | · | ·
COc1ccc(CNS(=O)(=O)c2c(C(=O)N3CCCCCC3)c(C)n(C)c2C)cc1 | 4.2 | i | i | 6.0 | · | ·
CC(/C=C1\SC(=S)N(NC(=O)c2ccncc2)C1=O)=C\c1ccccc1 | -3.1 | i | -6.49* | -7.7 | 15.4%* | i
Cn1ccnc1Sc1ccc(C=O)cc1[N+](=O)[O-] | 5.8 | i | -6.27* | 8.9 | i | i
NC(=O)CC(NC(=O)c1ccccc1)c1ccc(N2CCCCCCC2)c([N+](=O)[O-])c1 (stereo unspecified) | 1.2 | i | -11* | -2.2 | 1.4%* | i
CCCC[n+]1c(C)sc2ccc(C)cc21 | -12.9 | i | i | -10.9 | · | ·
CCc1ccc(NC(=O)C(C)Sc2nnc(CN3CCCC3)o2)cc1 (stereo unspecified) | 12.6 | · | · | -6.9 | · | ·
O=C(O)c1ccc2c(c1)N(Cc1ccc(F)cc1)C(=O)c1ccccc1S2 | -7.8 | i | -5.22* | 7.6 | 63.9%* | i
COc1ccc(-c2noc(N3CCC(C(=O)Nc4ccc(OC)cc4OC)CC3)n2)cc1 | 3.2 | i | -6.64* | 3.9 | i | i
Cc1ccc(C(=O)CCC(=O)OCC(=O)NNC(=O)c2ccccc2Cl)cc1 | 5.9 | · | · | -4.2 | · | ·
Cc1csc(NC(=O)CSc2nnc(C)n2Cc2ccco2)n1 | -0.6 | i | i | -3.5 | · | ·
CCCN1CCN(C(=S)Nc2ccc3nc(N4CCN(CC)CC4)cc(C)c3c2)CC1 | -5.8 | i | -9.17* | -8.2 | 22.2%* | i
CCCc1nc(NCc2ccccc2)c(C#N)c2c1CCCC2 | 6.2 | i | i | 6.9 | · | ·
Cc1nc2ccccc2c(=O)n1CC(=O)N1CCOCC1 | 4.1 | i | i | -1.9 | · | ·
CCOc1ccc(-n2c(SCc3ccc(C#N)cc3)nnc2-c2cccnc2)cc1 | -1.6 | i | i | -2.2 | · | ·
CCOC(=O)CNC(=O)CSc1nc(Cc2ccccc2)nc2ccccc12 | -3.7 | i | -6.6* | -19.2 | i | i
SMILES | proCasp3 act | CHT PAM | CHT inh | proCasp7 act | CHT inh conf | HEK293 CHT ctr
CCOC(=O)c1ccc(OCCOc2cccc(C)c2)cc1 | 2.5 | i | i | 13.1 | · | ·
O=S(Cc1ccccc1)CC(O)(c1ccccc1)c1ccccc1 (stereo unspecified) | -1.3 | i | -5.12* | -3.2 | i | i
COc1ccc(NC(=O)C2CCN(c3nc(-c4ccc(OC)cc4)no3)CC2)cc1 | 15.5 | i | i | -0.9 | · | ·
O=C(CN(Cc1ccccc1)C(=O)CCl)c1cccc(Br)c1 | -6.0 | i | i | 0.9 | · | ·
O=C(NCC(=O)N1CCCC1)c1ccc(Cl)cc1 | 3.1 | i | i | -6.9 | · | ·
Cc1cc2c(cc(C(=O)N3CCC(C(=O)NC4CCCC4)CC3)n2Cc2c(F)cccc2Cl)o1 | 8.6 | i | -6.59* | 4.0 | i | i
COc1ccc(/C=C/C(=O)OCC(=O)Nc2ccc(N3CCOCC3)cc2)cc1OC | 2.5 | i | -5.02* | -1.2 | i | i
CCCC(=O)Nc1cccc(NC(=O)c2ccc([N+](=O)[O-])cc2Cl)c1 | 2.5 | i | -6.56* | -0.2 | 61.3%* | i
COc1cc(C(F)(F)F)c(C(=O)N(C)Cc2ccc(Cl)c(Cl)c2)cn1 | -8.1 | i | i | 1.2 | · | ·
Cc1ccc(-n2c(O)c(/C=N/Nc3ccc(S(=O)(=O)N4CCOCC4)cc3[N+](=O)[O-])c3ccccc3c2=O)c(C)c1 | -0.5 | i | -5.09* | 0.9 | 27.2%* | i
CN1CCN(C(=O)CCCN2C(=O)/C(=C/c3ccccc3)SC2=S)CC1 | -14.0 | i | -6.63* | -19.5 | 45.9%* | i
O=C1C(=O)N(CCc2c[nH]c3ccccc23)C(c2cccnc2)/C1=C(/O)c1ccccc1 (stereo unspecified) | -5.9 | i | -6.29* | -0.4 | i | i
COc1ccc(/C=C/C(=O)OCC(=O)Nc2ccc(N3CCOCC3)cc2)cc1 | -1.8 | i | i | -2.2 | · | ·
CCCCN(CCCC)CCNC(=O)c1cn(C)c2ccc(S(=O)(=O)N(C)C3CCCCC3)cc2c1=O | 5.9 | i | -6.93* | -0.9 | 31.9%* | i
O=C(NC(=S)N1CCN(c2ccccn2)CC1)c1ccccc1 | -10.5 | i | -8.2* | -10.6 | i | i
C=CCc1cccc2cc(C(=O)Nc3ccc(F)cc3)c(=O)oc12 | 8.3 | i | i | 4.1 | · | ·
CC(C)c1ccc(NC(=O)COC(=O)C2CCCCC2)cc1 | 7.7 | · | · | 1.8 | · | ·
COc1cc(/C=C2\SC(=S)N(NC(=O)c3ccncc3)C2=O)ccc1O | 7.2 | i | -9.83* | -11.1 | -0.4%* | -8.53*
COc1ccc(NC(=O)c2ccccc2[N+](=O)[O-])cc1 | 0.9 | i | i | -3.6 | · | ·
Cc1cccc(C)c1NS(=O)(=O)c1c(C(=O)N2CCCCC2)c(C)n(C)c1C | 6.3 | i | i | 2.6 | · | ·
CN(CCC#N)C(=O)COC(=O)c1ccccc1C(=O)c1ccc(Cl)c([N+](=O)[O-])c1 | -2.9 | i | -4.95* | 2.4 | 48.6%* | i
Cc1ccccc1NC(=O)CC(O)(C(F)(F)F)C(F)(F)F | -3.4 | i | i | -3.7 | · | ·
O=C(C1CCN(CCCc2ccccc2)CC1)N(CCc1ccccc1)Cc1ccccc1 | 4.5 | i | -8.15* | 2.4 | 23.1%* | 3.46*
Cc1cc(C)cc(C(=O)NC(CC(N)=O)c2ccc(N3CCN(C)CC3)c([N+](=O)[O-])c2)c1 (stereo unspecified) | -0.9 | i | i | -3.4 | · | ·
COc1cccc(Cl)c1NC(=O)N1CCc2c([nH]c3ccccc23)C1C(F)(F)F (stereo unspecified) | 1.3 | i | i | 8.8 | · | ·

Compound activity deposited in PubChem by several laboratories.
